Test results reported in ChEMBL document CHEMBL1150329, “The discovery of fused pyrrole carboxylic acids as novel, potent D-amino acid oxidase (DAO) inhibitors” (Bioorg Med Chem Lett, 2008).
The source made the active and inactive calls. The calls are words filed in the database; no cut-off is given here.

How the values were obtained:
D-amino-acid oxidase = D-amino-acid oxidase (Homo sapiens, UniProt P14920); assay: Inhibition of human DAO
Cytochrome P450 3A4 = Cytochrome P450 3A4 (Homo sapiens, UniProt P08684); assay: Inhibition of CYP3A4; format: ADME
[1] = Inhibition of CYP3C9; format: ADME
Cytochrome P450 2D6 = Cytochrome P450 2D6 (Homo sapiens, UniProt P10635); assay: Inhibition of CYP2D6; format: ADME
D-aspartate oxidase = target: T1, D-aspartate oxidase (Homo sapiens, UniProt Q99489); assay: Inhibition of human DDO
T1 sequence (Q99489 whole entry): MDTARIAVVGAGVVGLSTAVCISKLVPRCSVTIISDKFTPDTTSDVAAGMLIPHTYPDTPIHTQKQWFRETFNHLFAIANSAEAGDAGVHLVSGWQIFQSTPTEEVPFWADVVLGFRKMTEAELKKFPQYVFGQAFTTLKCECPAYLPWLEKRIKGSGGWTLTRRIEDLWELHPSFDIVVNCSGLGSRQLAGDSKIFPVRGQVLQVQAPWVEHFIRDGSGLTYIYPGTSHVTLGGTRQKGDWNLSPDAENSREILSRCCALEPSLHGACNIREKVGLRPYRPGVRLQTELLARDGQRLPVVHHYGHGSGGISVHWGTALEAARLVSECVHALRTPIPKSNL

Rattus norvegicus [2] = assay: Ex vivo inhibition of DAO in ip dosed rat cerebellum; format: functional, organism-based
In short: (§1)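 Rats were given 25, 75 or 150 mg/kg ip. DAO enzyme activity was measured ex vivo in kidney and cerebellum at 1, 2 and 4 h after dosing and compared with vehicle-dosed rats. Time and treatment effects were tested by two-way ANOVA, with Bonferroni post tests for individual dose-versus-vehicle comparisons.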

Rattus norvegicus [3] = assay: Ex vivo inhibition of DAO in ip dosed rat kidney; format: functional, organism-based; in short: as §1
Rattus norvegicus [4] = assay: Ex vivo inhibition of DAO in rat cerebellum at 25 mg/kg, ip after 1 hr; format: functional, organism-based; design: dose 25 mg/kg; in short: as §1

D-amino-acid oxidase, sequence (P14920 whole entry): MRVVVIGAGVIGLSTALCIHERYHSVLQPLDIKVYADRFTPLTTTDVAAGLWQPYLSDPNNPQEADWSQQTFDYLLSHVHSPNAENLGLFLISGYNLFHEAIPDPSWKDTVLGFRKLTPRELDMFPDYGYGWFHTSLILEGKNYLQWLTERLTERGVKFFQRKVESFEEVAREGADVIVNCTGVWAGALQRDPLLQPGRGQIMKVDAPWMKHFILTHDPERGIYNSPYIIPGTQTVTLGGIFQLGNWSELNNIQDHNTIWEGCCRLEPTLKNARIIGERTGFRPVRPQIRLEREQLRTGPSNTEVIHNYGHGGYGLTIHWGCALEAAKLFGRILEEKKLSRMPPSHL
Cytochrome P450 2D6, sequence (P10635 whole entry): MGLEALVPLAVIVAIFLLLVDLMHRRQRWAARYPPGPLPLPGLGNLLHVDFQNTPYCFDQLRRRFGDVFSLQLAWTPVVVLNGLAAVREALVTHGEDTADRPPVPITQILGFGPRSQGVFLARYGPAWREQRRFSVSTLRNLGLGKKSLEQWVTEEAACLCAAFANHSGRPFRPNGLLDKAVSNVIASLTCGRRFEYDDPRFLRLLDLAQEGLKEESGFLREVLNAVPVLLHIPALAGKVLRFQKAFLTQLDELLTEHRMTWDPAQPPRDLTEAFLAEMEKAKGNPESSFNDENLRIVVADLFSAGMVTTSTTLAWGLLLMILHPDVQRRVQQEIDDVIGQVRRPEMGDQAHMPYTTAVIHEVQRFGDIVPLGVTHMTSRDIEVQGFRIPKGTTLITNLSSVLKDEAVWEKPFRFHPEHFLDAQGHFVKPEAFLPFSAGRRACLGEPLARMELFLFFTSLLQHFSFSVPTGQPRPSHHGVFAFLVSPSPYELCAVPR
Cytochrome P450 3A4, sequence (P08684 whole entry): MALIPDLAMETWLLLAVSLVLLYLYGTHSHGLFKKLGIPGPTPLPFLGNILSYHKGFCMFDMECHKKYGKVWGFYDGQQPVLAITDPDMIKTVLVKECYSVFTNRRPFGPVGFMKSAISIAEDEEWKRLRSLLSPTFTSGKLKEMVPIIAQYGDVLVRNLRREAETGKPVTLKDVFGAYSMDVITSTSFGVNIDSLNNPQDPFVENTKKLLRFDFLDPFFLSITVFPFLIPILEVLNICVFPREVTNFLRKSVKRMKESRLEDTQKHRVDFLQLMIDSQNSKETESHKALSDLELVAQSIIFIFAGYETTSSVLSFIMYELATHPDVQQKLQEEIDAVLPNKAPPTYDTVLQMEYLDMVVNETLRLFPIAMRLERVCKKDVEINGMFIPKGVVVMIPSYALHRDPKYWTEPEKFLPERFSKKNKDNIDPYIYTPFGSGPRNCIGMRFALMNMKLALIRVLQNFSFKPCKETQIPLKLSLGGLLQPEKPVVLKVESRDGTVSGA

SMILES | IC50 (D-amino-acid oxidase) | also measured
Cc1oc2cc(C(=O)O)[nH]c2c1C | > 5 µM | 
O=C(O)c1cc2occ(CO)c2[nH]1 | > 5 µM | 
O=C(O)c1cc2ncsc2[nH]1 | 4.2 µM | 
O=C(O)c1cc2sccc2[nH]1 | 0.245 µM | IC50 (Cytochrome P450 3A4): > 10 µM; IC50 [1]: > 10 µM; IC50 (Cytochrome P450 2D6): > 10 µM
O=C(O)c1cc2occ(-c3cccnc3)c2[nH]1 | > 5 µM | 
O=C(O)c1cc2oc(-c3ccccc3)cc2[nH]1 | > 5 µM | 
Oc1noc2cc(Cl)ccc12 |  | IC50 (D-aspartate oxidase): > 5 µM
O=C(O)c1cc2oc(-c3ccc(Cl)cc3)cc2[nH]1 | > 5 µM | 
O=C(O)c1cc2ccccc2[nH]1 [INDOLE-2-CARBOXYLIC ACID] | 0.745 µM | IC50 (D-aspartate oxidase): > 5 µM
O=C(O)c1cc2occ(-c3ccc(Cl)cc3)c2[nH]1 | > 5 µM | 
O=C(O)c1cc2oc(-c3ccc(Cl)cc3Cl)cc2[nH]1 | > 5 µM | 
O=C(O)c1cc2[nH]ncc2[nH]1 | > 5 µM | 
O=C(O)c1cc2occ(Cl)c2[nH]1 | 1.43 µM | 
O=C(O)c1cc2sc(Cl)cc2[nH]1 | > 5 µM | 
O=C(O)c1ccc[nH]1 | > 5 µM | 
O=C(O)c1cc2oc(Cl)cc2[nH]1 | > 5 µM | 
O=C(O)c1cc2ocnc2[nH]1 | > 5 µM | 
O=C(O)c1cc2ccsc2[nH]1 | 0.269 µM | 
O=C(O)c1cc2occc2[nH]1 |  | IC50 (Cytochrome P450 3A4): > 10 µM; Activity (Rattus norvegicus [2]): Active; IC50 [1]: > 10 µM; IC50 (Cytochrome P450 2D6): > 10 µM; Activity (Rattus norvegicus [3]): Active; IC50 (D-aspartate oxidase): > 5 µM; Activity (Rattus norvegicus [4]): inactive
O=C(O)c1cc(Cl)c(Cl)o1 | 0.343 µM | IC50 (D-aspartate oxidase): > 5 µM
N#Cc1csc2cc(C(=O)O)[nH]c12 | 1.15 µM | 
O=C(O)c1cc2occ(-c3cccc(Cl)c3)c2[nH]1 | > 5 µM | 
O=C(O)c1cc2oc(-c3cccc(Cl)c3)cc2[nH]1 | > 5 µM | 
O=C(O)c1cc2scnc2[nH]1 | 0.516 µM | 
